In data set [1] the test system is L929. In words: Induction of azide reporter generation in mouse L929 cells at 50 uM incubated for 72 hrs by confocal laser microscopy. Type of data set: functional, cell-based. The method, boiled down: (§1)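 Cells seeded at 4 × 10⁴ per mL (MCF-7) or 1 × 10⁴ per mL (L929) in glass-bottom dishes and kept with azido sugar at 37 °C for 72 h. Washed cells were labelled with 20 μM DBCO-Cy5 for 1 h at 37 °C, formaldehyde-fixed and DAPI-mounted. Confocal imaging; mean fluorescence intensity quantified; mean ± SEM, n = 3.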

Data set [2] concerns MCF7. Briefly: Induction of azide reporter generation in human MCF7 cells at 50 uM incubated for 72 hrs by confocal laser microscopy. Type of data set: functional, cell-based. The method, boiled down: as §1
For data set [3], the system named is L929. In words: Induction of azide reporter generation in mouse L929 cells at 50 uM incubated for 72 hrs by Western blot analysis. Type of data set: functional, cell-based. A digest of the protocol: (§2)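 Cells seeded at 4 × 10⁴ per mL (MCF-7, RPMI/5% FBS) or 1 × 10⁴ per mL (L929, DMEM/10% FBS) and fed azido sugar at 37 °C for 72 h. RIPA lysates were cleared, protein-normalised and reacted with 0.5 μM phosphine-PEG3-biotin for 12 h at RT. 20 μg protein run on 8% SDS-PAGE, transferred to PVDF, blocked in BSA/TBST, probed overnight at 4 °C with streptavidin-HRP, ECL detection.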

For data set [4], the system named is MCF7. In words: Induction of azide reporter generation in human MCF7 cells at 50 uM incubated for 72 hrs by Western blot analysis. Format: functional, cell-based. A digest of the protocol: as §2
A general note: Reporter assays use an easily measured gene product as a stand-in for the process of interest.

In data set [5] the test system is MCF7. Briefly: Anticancer activity against human MCF7 cells assessed as cell viability at 50 uM by MTT assay relative to control. Type of data set: functional. To be noted: read-out: Activity. (Tetrazolium assays rely on reduction of a dye to a coloured formazan, in cell work by metabolically active cells.)
The nature of data set [6]: Selectivity index, ratio of IC50 for mouse L929 cells to IC50 for human MCF7 cells. To be noted: L929 cells and MCF7 cells, read-out: Ratio IC50. Type of data set: toxicity. A digest of the protocol:
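MTT assay on MCF-7 (RPMI, 5% FBS) and L929 (DMEM, 10% FBS) at 37 °C, 5% CO2. Some cells were first given 50 μM azido-sugar for 72 h. Cells were seeded at 4 × 10⁴ or 1 × 10⁵ cells/mL for 24 h, then treated with 0.001–10 μM for 72 h. MTT 0.5 mg/mL, 4 h, DMSO, A570; untreated control; triplicate; IC50 from fitted curves; ratio L929/MCF-7.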

Data set [7] in a line: Cytotoxicity against Tetra-O-acetyl-azidomannosamine engineered mouse L929 cells incubated for 72 hrs by MTT assay. Type of data set: toxicity, cell-based. As to conditions: L929 cells engineered with Tetra-O-acetyl-azidomannosamine. The method, boiled down:
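L929 cells grown in DMEM with 10% FBS at 37 °C, 5% CO2. Cells were pre-labelled with 50 μM Ac4ManNAz for 72 h, then seeded at 1 × 10⁵ cells per mL. After 24 h they were exposed to prodrug at 0.001–10 μM for 72 h. MTT (0.5 mg mL⁻¹, 4 h) was added, formazan dissolved in DMSO, A570 read. Untreated cells served as control. Triplicates; IC50 from fitted curve; mean ± SEM.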

For data set [8], the system named is MCF7. In words: Anticancer activity against Tetra-O-acetyl-azidomannosamine engineered human MCF7 cells incubated for 72 hrs by MTT assay. Format: functional, cell-based. To be noted: MCF7, 72 h. The method, boiled down: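 MCF-7 cells grown in RPMI 1640 with 5% FBS at 37 °C, 5% CO2. Cells were pre-labelled with 50 μM Ac4ManNAz for 72 h, then seeded at 4 × 10⁴ cells per mL. After 24 h they were exposed to prodrug at 0.001–10 μM for 72 h. MTT (0.5 mg mL⁻¹, 4 h) was added, formazan dissolved in DMSO, A570 read. Untreated cells served as control. Triplicates; IC50 from fitted curve; mean ± SEM.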

The source made the active and inactive calls. The rule behind the calls is not given here.

`CC(=O)N[C@H]1[C@H]([C@H](OC(C)=O)[C@@H](CN=[N+]=[N-])OC(C)=O)O[C@@](OC(C)=O)(C(=O)O)C[C@@H]1OC(C)=O`: the outcome in data set [1] and in data set [3] was inactive. For the same molecule, the outcome in data set [2] and in data set [4] was Active. Also, in data set [5], the viability at 50 µM was 100%.

As for `O=C(Nc1ccc(N(CCCl)CCCl)cc1)c1ccccc1P(c1ccccc1)c1ccccc1`, the selectivity ratio in data set [6] is 2.

Consider `CC(=O)N[C@H]1[C@H]([C@H](O)[C@H](O)CN=[N+]=[N-])OC(O)(C(=O)O)C[C@@H]1O` (single isomer, unassigned), for which the result in data set [1] and in data set [3] was inactive. For the same molecule, the result in data set [2] and in data set [4] was Active. For the same molecule, the viability at 50 µM in data set [5] came to 100%.

Regarding `COc1cccc2c1C(=O)c1c(O)c3c(c(O)c1C2=O)C[C@@](O)(C(=O)CO)C[C@@H]3OC1C[C@@H](NC(=O)c2ccccc2P(c2ccccc2)c2ccccc2)[C@@H](O)[C@@H](C)O1` (some centres undefined), the selectivity ratio in data set [6] is 2. The same molecule yielded an IC50 at 72 h in data set [7] of 7.7 µM. The same molecule yielded an IC50 in data set [8] of 0.2 µM.

On to `CC(=O)OC[C@H]1OC(OC(C)=O)[C@@H](NC(=O)CN=[N+]=[N-])[C@@H](OC(C)=O)[C@@H]1OC(C)=O` (some centres undefined), for which the outcome in data set [1], in data set [2], in data set [3] and in data set [4] was Active. For the same molecule, the viability at 50 µM in data set [5] is 100%.

A word on the IC50: it is the concentration needed to halve the response being measured.

These data come from ChEMBL document CHEMBL5335786, “Bioorthogonal activation of prodrugs, for the potential treatment of breast cancer, using the Staudinger reaction” (RSC Med Chem, 2023).
